# From ChEMBL document CHEMBL3351734 (Bioorg Med Chem Lett, 2014)
# Active and inactive are the calls of the source. No cut-off for these calls is given here. Residues, ends and D or L forms follow the SMILES beside them. *: point of attachment. Boc = CC(C)(C)OC(=O)*; NHBn = c1ccc(CN*)cc1
# Key:
# Cryptococcus neoformans [1] = experiment: Antimicrobial activity against Cryptococcus neoformans ATCC 90113 assessed as complete killing after 70 to 74 hrs by CLSI method; format: functional
# Vero = experiment: Cytotoxicity against African green monkey Vero cells after 48 hrs by neutral red assay; format: cell-based; settings: chlorocebus sabaeus
# Outline: (§1)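 Cells were exposed to peptides up to a highest tested concentration of 10 μg/mL, using a previously reported cytotoxicity protocol.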
# [2] = system: Mycobacterium intracellulare; experiment: Antimicrobial activity against Mycobacterium intracellulare ATCC 23068 after 70 to 74 hrs by Alamar Blue method; format: functional, organism-based
# BT-549 = experiment: Cytotoxicity against human BT549 cells after 48 hrs by neutral red assay; format: cell-based; settings: bt-549, 48 h; outline: as §1
# KB = experiment: Cytotoxicity against human KB cells after 48 hrs by neutral red assay; format: cell-based; outline: as §1
# SK-MEL = experiment: Cytotoxicity against human SK-MEL cells after 48 hrs by neutral red assay; format: cell-based; outline: as §1
# [3] = Cytotoxicity against pig LLC-PK cells after 48 hrs by neutral red assay; format: cell-based, Sus scrofa; outline: as §1
# [4] = Cytotoxicity against human SKOV3 cells after 48 hrs by neutral red assay; format: cell-based; settings: sk-ov-3, 48 h; outline: as §1
# Cryptococcus neoformans [5] = experiment: Antimicrobial activity against Cryptococcus neoformans ATCC 90113 assessed as detectable growth after 70 to 74 hrs by CLSI method; format: functional
# Staphylococcus aureus [6] = experiment: Antibacterial activity against methicillin-resistant Staphylococcus aureus ATCC 33591 assessed as absence of detectable growth; format: functional
# Outline: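 MIC was determined by the CLSI (formerly NCCLS) protocol. It was taken as the lowest test concentration in μg/mL allowing no detectable growth.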
# Staphylococcus aureus [7] = experiment: Antibacterial activity against Staphylococcus aureus ATCC 29213 assessed as absence of detectable growth; format: functional
# Outline: (§2)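 Antibacterial susceptibility determined by the CLSI (formerly NCCLS) protocol. MIC is the lowest test concentration (μg/mL) allowing no detectable growth. MBC is the lowest test concentration killing 100% of the organism.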
# Cryptococcus neoformans [8] = experiment: Antimicrobial activity against Cryptococcus neoformans ATCC 90113 assessed as growth inhibition after 70 to 74 hrs by CLSI method; format: functional, organism-based
# Staphylococcus aureus [9] = experiment: Antibacterial activity against Staphylococcus aureus ATCC 29213 assessed as 100% killing; format: functional; outline: as §2
# Staphylococcus aureus [10] = experiment: Antibacterial activity against methicillin-resistant Staphylococcus aureus ATCC 33591 assessed as 100% killing; format: functional
# Outline: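 Testing followed the CLSI (formerly NCCLS) susceptibility protocol. MBC was taken as the lowest test concentration in μg/mL that kills 100% of the organism.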
MIC (Cryptococcus neoformans [5]),SMILES,MFC (Cryptococcus neoformans [1]),Activity (Vero),inhibition [2],Activity (BT-549),Activity (KB),Activity (SK-MEL),Activity [3],Activity [4],MIC (Staphylococcus aureus [6]),MIC (Staphylococcus aureus [7]),IC50 (Cryptococcus neoformans [8]),MBC (Staphylococcus aureus [9]),MBC (Staphylococcus aureus [10])
inactive,CC(C)(C)OC(=O)N[C@@H](Cc1cnc(C2CCCCC2)[nH]1)C(=O)N[C@@H](Cc1c[nH]c2ccccc12)C(=O)N[C@@H](Cc1cnc(C2CCCCC2)[nH]1)C(=O)NCc1ccccc1,inactive,> 10 µg/mL,inactive,> 10 µg/mL,> 10 µg/mL,> 10 µg/mL,> 10 µg/mL,> 10 µg/mL,–,–,Not Active,–,–
inactive,N[C@@H](Cc1cnc(C2CCCC2)[nH]1)C(=O)N[C@@H](Cc1c[nH]c2ccccc12)C(=O)N[C@@H](Cc1cnc(C2CCCC2)[nH]1)C(=O)NCc1ccccc1,inactive,> 10 µg/mL,inactive,> 10 µg/mL,> 10 µg/mL,> 10 µg/mL,> 10 µg/mL,> 10 µg/mL,–,–,Not Active,–,–
1.25 µg/mL,N[C@@H](Cc1cnc(C2CCCCC2)[nH]1)C(=O)N[C@@H](Cc1c[nH]c2ccccc12)C(=O)N[C@@H](Cc1cnc(C2CCCCC2)[nH]1)C(=O)NCc1ccccc1,–,> 10 µg/mL,inactive,> 10 µg/mL,> 10 µg/mL,> 10 µg/mL,> 10 µg/mL,> 10 µg/mL,–,–,–,–,–
inactive,CC(C)(C)OC(=O)N[C@@H](Cc1cnc(C2CCCC2)[nH]1)C(=O)N[C@@H](Cc1c[nH]c2ccccc12)C(=O)N[C@@H](Cc1cnc(C2CCCC2)[nH]1)C(=O)NCc1ccccc1,inactive,> 10 µg/mL,inactive,> 10 µg/mL,> 10 µg/mL,> 10 µg/mL,> 10 µg/mL,> 10 µg/mL,–,–,–,–,–
inactive,CC(C)c1ncc(C[C@H](NC(=O)OC(C)(C)C)C(=O)N[C@@H](Cc2c[nH]c3ccccc23)C(=O)N[C@@H](Cc2cnc(C(C)C)[nH]2)C(=O)NCc2ccccc2)[nH]1,inactive,> 10 µg/mL,inactive,> 10 µg/mL,> 10 µg/mL,> 10 µg/mL,> 10 µg/mL,> 10 µg/mL,–,–,Not Active,–,–

# The next lines start with the compound.
SMILES,MIC (Cryptococcus neoformans [5]),MFC (Cryptococcus neoformans [1]),Activity (Vero),inhibition [2],Activity (BT-549),Activity (KB),Activity (SK-MEL),Activity [3],Activity [4],MIC (Staphylococcus aureus [6]),MIC (Staphylococcus aureus [7]),IC50 (Cryptococcus neoformans [8]),MBC (Staphylococcus aureus [9]),MBC (Staphylococcus aureus [10])
CC(C)(C)OC(=O)N[C@@H](Cc1cnc[nH]1)C(=O)N[C@@H](Cc1c[nH]c2ccccc12)C(=O)N[C@@H](Cc1cnc[nH]1)C(=O)NCc1ccccc1 (Boc-His-Trp-His-NHBn),–,1.25 µg/mL,> 10 µg/mL,inactive,> 10 µg/mL,> 10 µg/mL,> 10 µg/mL,> 10 µg/mL,> 10 µg/mL,–,–,–,–,–
N[C@@H](Cc1cnc[nH]1)C(=O)N[C@@H](Cc1c[nH]c2ccccc12)C(=O)N[C@@H](Cc1cnc[nH]1)C(=O)NCc1ccccc1 (H-His-Trp-His-NHBn),–,10 µg/mL,> 10 µg/mL,inactive,> 10 µg/mL,> 10 µg/mL,> 10 µg/mL,> 10 µg/mL,> 10 µg/mL,–,–,–,–,–
CC(C)c1ncc(C[C@H](NC(=O)[C@H](Cc2c[nH]c3ccccc23)NC(=O)[C@@H](N)Cc2cnc(C(C)C)[nH]2)C(=O)NCc2ccccc2)[nH]1,20 µg/mL,–,> 10 µg/mL,inactive,> 10 µg/mL,> 10 µg/mL,> 10 µg/mL,> 10 µg/mL,> 10 µg/mL,–,–,–,–,–
N[C@@H](Cc1cnc(C23CC4CC(CC(C4)C2)C3)[nH]1)C(=O)N[C@@H](Cc1c[nH]c2ccccc12)C(=O)N[C@@H](Cc1cnc(C23CC4CC(CC(C4)C2)C3)[nH]1)C(=O)NCc1ccccc1,0.63 µg/mL,–,> 10 µg/mL,inactive,> 10 µg/mL,> 10 µg/mL,> 10 µg/mL,> 10 µg/mL,> 10 µg/mL,10 µg/mL,5 µg/mL,–,–,–
C[C@@H]1[C@H](O)[C@@H](C)/C=C/C=C/C=C/C=C/C=C/C=C/C=C/[C@H](O[C@@H]2O[C@H](C)[C@@H](O)[C@H](N)[C@@H]2O)C[C@@H]2O[C@](O)(C[C@@H](O)C[C@@H](O)[C@H](O)CC[C@@H](O)C[C@@H](O)CC(=O)O[C@H]1C)C[C@H](O)[C@H]2C(=O)O [AMPHOTERICIN B],–,1.25 µg/mL,> 10 µg/mL,inactive,> 10 µg/mL,> 10 µg/mL,> 10 µg/mL,> 10 µg/mL,> 10 µg/mL,–,–,–,–,–
CC(C)(C)c1ncc(C[C@H](NC(=O)[C@H](Cc2c[nH]c3ccccc23)NC(=O)[C@@H](N)Cc2cnc(C(C)(C)C)[nH]2)C(=O)NCc2ccccc2)[nH]1,–,20 µg/mL,> 10 µg/mL,inactive,> 10 µg/mL,> 10 µg/mL,> 10 µg/mL,> 10 µg/mL,> 10 µg/mL,–,–,–,–,–
O=C(O)c1cn(C2CC2)c2cc(N3CCNCC3)c(F)cc2c1=O [CIPROFLOXACIN],–,–,–,inactive,–,–,–,–,–,–,–,–,–,–
CC(C)(C)OC(=O)N[C@@H](Cc1cnc(C23CC4CC(CC(C4)C2)C3)[nH]1)C(=O)N[C@@H](Cc1c[nH]c2ccccc12)C(=O)N[C@@H](Cc1cnc(C23CC4CC(CC(C4)C2)C3)[nH]1)C(=O)NCc1ccccc1,–,–,> 10 µg/mL,inactive,> 10 µg/mL,> 10 µg/mL,> 10 µg/mL,> 10 µg/mL,> 10 µg/mL,–,20 µg/mL,–,20 µg/mL,20 µg/mL
CC(C)(C)OC(=O)N[C@@H](Cc1cnc(C(C)(C)C)[nH]1)C(=O)N[C@@H](Cc1c[nH]c2ccccc12)C(=O)N[C@@H](Cc1cnc(C(C)(C)C)[nH]1)C(=O)NCc1ccccc1,inactive,inactive,> 10 µg/mL,inactive,> 10 µg/mL,> 10 µg/mL,> 10 µg/mL,> 10 µg/mL,> 10 µg/mL,–,–,Not Active,–,–
